ChEMBL document CHEMBL3414458, “Discovery of novel 2,5-dioxoimidazolidine-based P2X(7) receptor antagonists as constrained analogues of KN62” (J Med Chem, 2015)
Activity calls are given as the source filed them. The rule behind the calls is not given here.

Tests used:
[1] = target: T1, P2X purinoceptor 3 (Homo sapiens) (UniProt P56373); experiment: Antagonist activity at recombinant human P2X3 receptor overexpressed in Xenopus oocytes assessed as inhibition of ATP-induced ion current at 10 uM preincubated for 20 mins followed by ATP induction by two-electrode voltage clamping method relative to control; format: cell-based
T1 sequence (whole entry): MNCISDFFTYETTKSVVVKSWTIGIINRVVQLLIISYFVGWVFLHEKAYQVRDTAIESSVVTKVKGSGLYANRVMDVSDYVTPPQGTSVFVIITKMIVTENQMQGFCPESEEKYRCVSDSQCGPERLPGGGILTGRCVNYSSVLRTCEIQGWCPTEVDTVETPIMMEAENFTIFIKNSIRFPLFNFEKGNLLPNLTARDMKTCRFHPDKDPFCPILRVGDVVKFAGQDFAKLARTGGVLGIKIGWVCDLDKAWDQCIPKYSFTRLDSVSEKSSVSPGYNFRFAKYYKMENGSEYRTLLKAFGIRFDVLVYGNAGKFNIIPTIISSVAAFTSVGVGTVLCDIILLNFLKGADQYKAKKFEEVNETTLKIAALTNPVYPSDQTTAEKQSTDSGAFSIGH
Procedure, shortened: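 Xenopus oocytes were microinjected with capped cRNA for human P2X3. Two-electrode voltage clamp recorded ion current evoked by 2 µM ATP. Test compound at 10 µM was scored as percent reduction of the ATP-induced current.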

Rattus norvegicus = experiment: Antiinflammatory activity in Sprague-Dawley rat assessed as decrease in carrageenan-induced paw edema at 10 mg/kg, ip preincubated for 1 hr followed by carrageenan challenge measured after 3 to 6 hrs by plethysmometer relative to control
Mus musculus [2] = experiment: Downregulation of COX-2 expression in ankle tissue of CII-induced DBA/1J mouse arthritic model at 25 to 50 mg/kg, ip measured 10 days post second CII booster by immunoblot analysis; format: functional, organism-based
[3] = target: T2, P2X purinoceptor 7 (Mus musculus) (UniProt Q9Z1M0); experiment: Antagonist activity at P2X7 receptor in LPS-primed mouse J774.A1 cells assessed as inhibition of ATP-induced IL-1beta release after 30 mins by ELISA; format: cell-based
T2 sequence (whole entry): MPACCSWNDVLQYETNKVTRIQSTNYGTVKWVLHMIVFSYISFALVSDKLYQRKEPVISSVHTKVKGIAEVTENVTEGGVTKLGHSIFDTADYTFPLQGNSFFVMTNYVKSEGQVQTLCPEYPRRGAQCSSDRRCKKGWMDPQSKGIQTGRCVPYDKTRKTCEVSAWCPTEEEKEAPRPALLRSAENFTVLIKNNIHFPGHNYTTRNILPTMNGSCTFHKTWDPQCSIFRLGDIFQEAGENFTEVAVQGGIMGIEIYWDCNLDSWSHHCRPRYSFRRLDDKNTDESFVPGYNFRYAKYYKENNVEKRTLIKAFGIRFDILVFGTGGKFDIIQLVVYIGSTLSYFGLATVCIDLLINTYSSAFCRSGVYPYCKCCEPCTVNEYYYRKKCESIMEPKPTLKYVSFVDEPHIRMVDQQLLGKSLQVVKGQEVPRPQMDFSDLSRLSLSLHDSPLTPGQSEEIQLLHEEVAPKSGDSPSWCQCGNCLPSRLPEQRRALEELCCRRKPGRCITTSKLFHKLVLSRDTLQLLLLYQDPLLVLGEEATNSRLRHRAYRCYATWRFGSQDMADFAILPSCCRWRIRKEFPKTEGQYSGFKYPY
Procedure, shortened: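 J774.A1 mouse cells stimulated with 5 mM ATP; IL-1β release measured, with IC50 taken from concentration-response data.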

Mus musculus [4] = experiment: Antiarthritic activity in CII-induced DBA/1J mouse arthritic model assessed as decrease in fibrosis at 50 mg/kg, ip measured 10 days post second CII booster by Hematoxylin and eosin staining relative to CII-treated control; format: functional, organism-based; parameters: dose 50 mg/kg
Procedure, shortened: (§1)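 Mouse type II collagen-induced arthritis; 50 mg/kg dosed by injection. Ankle histology was scored as cumulative arthritis injury scores against the vehicle-treated CII group.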

Mus musculus [5] = experiment: Antiarthritic activity in CII-induced DBA/1J mouse arthritic model assessed as decrease in periarticular erosion at 50 mg/kg, ip measured 10 days post second CII booster by Hematoxylin and eosin staining relative to CII-treated control; format: functional, organism-based; parameters: dose 50 mg/kg; procedure, shortened: as §1
[6] = target: T3, P2X purinoceptor 7 (Homo sapiens) (UniProt Q99572); experiment: Antagonist activity at P2X7 receptor in LPS/IFN-gamma-differentiated human THP1 cells assessed as inhibition of BzATP-induced IL-1beta release at 1 uM preincubated for 30 mins followed by BzATP induction measured after 30 mins by ELISA relative to control; format: cell-based; settings: THP-1
T3 sequence (whole entry): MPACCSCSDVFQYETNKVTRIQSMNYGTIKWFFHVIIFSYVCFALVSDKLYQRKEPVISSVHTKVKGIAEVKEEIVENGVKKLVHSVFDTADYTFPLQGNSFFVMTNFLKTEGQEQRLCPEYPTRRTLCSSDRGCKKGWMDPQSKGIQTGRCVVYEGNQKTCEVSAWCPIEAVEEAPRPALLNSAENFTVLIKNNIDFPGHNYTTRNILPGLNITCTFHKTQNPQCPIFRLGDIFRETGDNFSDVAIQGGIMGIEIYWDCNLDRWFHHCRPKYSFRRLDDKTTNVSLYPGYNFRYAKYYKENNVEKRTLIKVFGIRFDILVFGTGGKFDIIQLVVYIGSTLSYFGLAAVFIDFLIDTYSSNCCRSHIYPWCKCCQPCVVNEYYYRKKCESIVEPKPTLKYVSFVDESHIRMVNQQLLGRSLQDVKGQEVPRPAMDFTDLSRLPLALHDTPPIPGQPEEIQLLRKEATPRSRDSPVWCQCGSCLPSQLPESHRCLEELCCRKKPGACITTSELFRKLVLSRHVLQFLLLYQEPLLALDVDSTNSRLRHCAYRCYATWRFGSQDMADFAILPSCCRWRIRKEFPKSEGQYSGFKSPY
Procedure, shortened: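 LPS-primed THP-1 human monocytes were stimulated with BzATP, and IL-1β release was measured by ELISA. Test compound was given at a single concentration of 1 µM, and results are expressed as percent inhibition of BzATP-induced IL-1β release.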

Mus musculus [7] = experiment: Antiarthritic activity in CII-induced DBA/1J mouse arthritic model assessed as decrease in abcess formation at 50 mg/kg, ip measured 10 days post second CII booster by Hematoxylin and eosin staining relative to CII-treated control; format: functional, organism-based; parameters: dose 50 mg/kg; procedure, shortened: as §1

inhibition [1]: 5.05%
inhibition [3]: Dose-dependent effect
inhibition [6]: > 95%
Structure (SMILES): O=C1NC(=O)N(C2CCN(C(=O)c3ccc(Cl)c(C(F)(F)F)c3)CC2)C1Cc1ccc(OS(=O)(=O)c2cccc3cnccc23)cc1 (racemic)
Activity (Rattus norvegicus): Active
Activity (Mus musculus [2]): Active
Activity (Mus musculus [4]): Active
Activity (Mus musculus [5]): Active
Activity (Mus musculus [7]): Active
